This note sets out measurements from ChEMBL document CHEMBL1150283, “Synthesis, cytostatic and anti-HIV evaluations of the new unsaturated acyclic C-5 pyrimidine nucleoside analogues” (Bioorg Med Chem, 2008).

The structures appear in SMILES notation.

Test [1] concerns MCF7. Put plainly: Antiproliferative activity against human MCF7 cells after 3 days by MTT assay. The test is classed as functional, cell-based. The conditions noted are these: MCF7, 72 h. The procedure, abridged:
(§1)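 Monolayers grown in DMEM with 10% FBS, 2 mM L-glutamine, penicillin/streptomycin at 37 °C, 5% CO2. Seeded at 1 × 10⁴ to 3 × 10⁴ cells/mL, then exposed 72 h to five 10-fold dilutions (10⁻⁸ to 10⁻⁴ M) from 0.04 M DMSO stocks, with a solvent control. MTT added for 4 h, formazan dissolved in DMSO, A570 read. Percentage growth taken against time-zero and untreated OD. Quadruplicates in three experiments; IC50 by linear regression.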
(Tetrazolium assays rely on reduction of a dye to a coloured formazan, in cell work by metabolically active cells.)

A short description of test [2]: Cytotoxicity against human WI38 cells after 3 days by MTT assay. Type of test: cell-based. The following applies: WI-38, 72 h. The procedure, abridged:
as §1

Test [3] has as its system Human immunodeficiency virus 2. Put plainly: Antiviral activity against HIV2 assessed as inhibition of virus-induced cytopathogenicity in CEM cells. The conditions noted are these: Human immunodeficiency virus 2, CCRF-CEM. The test is classed as functional, organism-based. The procedure, abridged: (§2)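 CEM cell cultures infected with HIV-1 or HIV-2. Virus-induced cytopathicity scored as syncytia formation.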

For test [4], the system named is Human immunodeficiency virus 1. Put plainly: Antiviral activity against HIV1 assessed as inhibition of virus-induced cytopathogenicity in CEM cells. The test is classed as functional, organism-based. The following applies: Human immunodeficiency virus 1, CCRF-CEM. The procedure, abridged:
as §2
Background: Protection from cytopathic effect is a common read-out in antiviral testing.

The subject of test [5] is CCRF-CEM. Put plainly: Antiproliferative activity against human CEM cells after 3 days by MTT assay. Type of test: functional, cell-based. The following applies: 72 h.
The nature of test [6]: Antiproliferative activity against human Molt4/C8 cells after 3 days by MTT assay. The test is classed as functional, cell-based. The following applies: MOLT-4, 72 h.
The test system of test [7] is HeLa. Put plainly: Antiproliferative activity against human HeLa cells after 3 days by MTT assay. Type of test: functional, cell-based. The following applies: 72 h. The essentials:
as §1

Test [8] concerns HepG2. Put plainly: Antiproliferative activity against human HepG2 cells after 3 days by MTT assay. Type of test: functional, cell-based. The conditions noted are these: HepG2, 72 h. The essentials:
as §1

The subject of test [9] is MIA PaCa-2. Put plainly: Antiproliferative activity against human MiaPaCa2 cells after 3 days by MTT assay. The test is classed as functional, cell-based. The following applies: MIA PaCa-2, 72 h. The procedure, abridged: as §1
In test [10] the test system is SW-620. Put plainly: Antiproliferative activity against human SW620 cells after 3 days by MTT assay. The test is classed as functional, cell-based. The following applies: SW-620, 72 h. The procedure, abridged: as §1
Test [11] concerns L1210. Put plainly: Antiproliferative activity against mouse L1210 cells after 2 days by MTT assay. Type of test: functional, cell-based. The following applies: L1210, 48 h.
Test [12] deals with Coxsackievirus B4. Put plainly: Antiviral activity against Coxsackie B4 virus assessed as inhibition of virus-induced cytopathogenicity in HeLa cells. Type of test: functional, organism-based. The following applies: Enterovirus B. The procedure, abridged:
(§3)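 Cytopathicity-reduction assay: Coxsackie B4 virus in HeLa cell cultures; influenza A (H3N2) in MDCK cell cultures. Virus-induced cytopathicity is scored at the time point when untreated virus-exposed cultures reach full cytopathic effect.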

For test [13], the system named is Influenza A virus H3N2. Put plainly: Antiviral activity against influenza A virus H3N2 assessed as inhibition of virus-induced cytopathogenicity in MDCK cells. Type of test: functional, organism-based. The procedure, abridged:
as §3

The subject of test [14] is Human alphaherpesvirus 3. Put plainly: Antiviral activity against Varicella-Zoster virus assessed as inhibition of virus-induced cytopathogenicity in HEL cells. Type of test: functional, organism-based. The following applies: Human alphaherpesvirus 3, HEL.

Take `O=C1c2ccccc2C(=O)N1C/C=C\Cn1cc(C#CCCc2ccccc2)c(=O)[nH]c1=O`: the IC50 was more than 100 µM in test [1]; more than 100 µM in [2]; 168 µM in test [5]; 146 µM in test [6]; more than 100 µM in test [7]; more than 100 µM in [8]. The IC50 in test [9] and in [10] was more than 100 µM in each case. Besides, the results for the EC50 in [3] and in test [4] were not below 50 µM and 35 µM, respectively.
For the compound `CCCCCc1ccc(C#Cc2cn(C/C=C/CN3C(=O)c4ccccc4C3=O)c(=O)[nH]c2=O)cc1`, the IC50 came to 5.6 µM in [1]; 25 µM in test [2]; 39 µM in test [11]; 23 µM in test [5]; 17 µM in test [6]; 27 µM in [7]. Also, the IC50 in [8] turned out to be 4.3 µM; in [9], 26 µM; in test [10] it was 30 µM. Besides, the EC50 in test [3] was 3.1 µM; in [4], 14 µM; in [12], 12 µM.
Consider `CCCCCC#Cc1cn(C/C=C/CN2C(=O)c3ccccc3C2=O)c(=O)[nH]c1=O`, for which the IC50 in [1] was 44 µM; in test [2], 40 µM; in [11], more than 500 µM; in [5], more than 500 µM; in test [6] it was more than 500 µM; in [7] it was 91 µM. For the same compound, the IC50 amounted to 9 µM in [8], 60 µM in test [9] and 58 µM in test [10]. For the same compound, the EC50 in test [3] and in test [4] was more than 50 µM throughout.
`CCCCCCC#Cc1cn(C/C=C/CN2C(=O)c3ccccc3C2=O)c(=O)[nH]c1=O`: the IC50 in test [1] stood at 24 µM; in test [2], 40 µM; in [11] it was 43 µM; in [5], 28 µM; in test [6], 35 µM; in [8] it was 14 µM. Moreover, the IC50 in test [9] came out at 30 µM; in test [10], 32 µM. Further, the EC50 in test [3] and in [4] was not below 10 µM each time.
`Cc1ccc(C#Cc2cn(C/C=C\CN3C(=O)c4ccccc4C3=O)c(=O)[nH]c2=O)cc1`: the IC50 was more than 100 µM in [1]; more than 100 µM in test [2]; 238 µM in test [5]; 266 µM in test [6]; more than 100 µM in test [7]; 68 µM in test [8]. For the same compound, the IC50 in [9] and in test [10] was more than 100 µM throughout. Further, the EC50 is more than 250 µM in test [3], more than 250 µM in test [4] and 20 µM in [13].
As to `CCCCCc1ccc(C#Cc2cn(C/C=C\CN3C(=O)c4ccccc4C3=O)c(=O)[nH]c2=O)cc1`, the IC50 in test [1] was more than 100 µM; in [2] it was more than 100 µM; in test [11], 28 µM; in test [5] it was 102 µM; in [6], 30 µM; in test [7] it was more than 100 µM. Besides, the IC50 in test [8] is 18 µM; in test [9], more than 100 µM; in [10] it was more than 100 µM. In addition, the EC50 in test [3] was more than 2 µM; in [4] it was more than 2 µM; in test [14], 8.7 µM.
On to `CCCCC#Cc1cn(C/C=C/CN2C(=O)c3ccccc3C2=O)c(=O)[nH]c1=O`, for which the IC50 in [1] stood at 8.8 µM; in [2] it was 35 µM; in test [11], 236 µM; in [5] it was 192 µM; in test [6], 171 µM; in test [7], 89 µM. For the same compound, the IC50 in test [8] is 7.9 µM; in [9], 77 µM; in [10], more than 100 µM. Moreover, the EC50 in test [3] and in test [4] was not below 50 µM each time.
For the compound `O=C1c2ccccc2C(=O)N1C/C=C/Cn1cc(C#CCCc2ccccc2)c(=O)[nH]c1=O`, the IC50 in [1] worked out at 13 µM; in test [2], 31 µM; in test [11], 44 µM; in test [5], 38 µM; in [6], 39 µM; in test [7] it was 29 µM. Also, the IC50 was found to be 7.3 µM in test [8], 27 µM in test [9] and 11 µM in test [10]. Also, the EC50 in [3] and in [4] was not below 10 µM throughout.
Regarding `CCCCCCCCC#Cc1cn(C/C=C/CN2C(=O)c3ccccc3C2=O)c(=O)[nH]c1=O`, the IC50 in [1] was 66 µM; in [2], 53 µM; in test [11], more than 250 µM; in test [5], more than 250 µM; in test [6], more than 250 µM; in test [7], more than 100 µM. In addition, the IC50 in test [8] is 43 µM; in [9], more than 100 µM; in test [10], 87 µM. Moreover, the EC50 in test [3] and in [4] was more than 50 µM throughout.
With `CCCCC#Cc1cn(C/C=C\CN2C(=O)c3ccccc3C2=O)c(=O)[nH]c1=O`, the IC50 in test [1] was determined as 45 µM; in test [2], 28 µM; in test [11], 109 µM; in [5], 100 µM; in [6], 41 µM; in test [7], 33 µM. The IC50 in test [8] is 17 µM; in test [9], more than 100 µM; in [10] it was 82 µM. Also, the EC50 in test [3] and in test [4] was not below 50 µM throughout.
With `CCCCc1ccc(C#Cc2cn(C/C=C/CN3C(=O)c4ccccc4C3=O)c(=O)[nH]c2=O)cc1`, the IC50 in [1] stood at 44 µM; in [2] it was 40 µM; in test [11] it was 42 µM; in [5] it was 31 µM; in test [6] it was 29 µM; in [7] it was 94 µM. In addition, the IC50 was 9.1 µM in test [8], 79 µM in test [9] and more than 100 µM in test [10]. Also, the EC50 in test [3] and in [4] was more than 10 µM each time.
As for `O=C1c2ccccc2C(=O)N1C/C=C\Cn1cc(C#Cc2ccc(Br)cc2)c(=O)[nH]c1=O`, the IC50 is more than 100 µM in test [1]; 47 µM in test [2]; 448 µM in test [11]; 80 µM in test [5]; 89 µM in [6]; more than 100 µM in test [9]. Also, the IC50 in [10] is more than 100 µM. Also, the EC50 in test [3] was more than 50 µM; in [4], 10 µM.
On to `O=c1[nH]cc(F)c(=O)[nH]1` [FLUOROURACIL], for which the IC50 in [2] turned out to be 10 µM; in test [11], 0.69 µM; in [6] it was 20 µM; in [8], 9.2 µM; in [9], 6.5 µM; in test [10], 8.7 µM.
`CCCCCCCCC#Cc1cn(C/C=C\CN2C(=O)c3ccccc3C2=O)c(=O)[nH]c1=O`: the IC50 was determined as 64 µM in test [1]; 49 µM in test [2]; 45 µM in [11]; 39 µM in test [5]; 36 µM in test [6]; 59 µM in test [7]. Besides, the IC50 in test [9] came out at 68 µM; in test [10] it was 67 µM. In addition, the EC50 in [3] was more than 50 µM; in [4], more than 50 µM; in [13] it was 2.5 µM.
Turning to `CCCCc1ccc(C#Cc2cn(C/C=C\CN3C(=O)c4ccccc4C3=O)c(=O)[nH]c2=O)cc1`, the IC50 is 43 µM in [1]; 17 µM in test [2]; 23 µM in test [5]; 31 µM in test [6]; 85 µM in [7]; 40 µM in test [8]. The IC50 in test [9] was 56 µM; in test [10], more than 100 µM. Besides, the EC50 in test [3] and in [4] was more than 10 µM in each case.

In general, IC50 refers to the midpoint of a concentration-inhibition curve. High values mean lower potency, low ones higher potency. As a reminder, the EC50 is the concentration at which the effect is half-maximal.
